# ZTA DNA inh: blocks Epstein-Barr virus ZTA, an EBNA-1 counter-screen. ZTA-DNA binding, fluorescence polarization. P03206. actives 0.15% (n = 320,000). inhibition, % at 11 µM; in the data active = inhibition above about 33%
# Target sequence (P03206 whole entry, looked up): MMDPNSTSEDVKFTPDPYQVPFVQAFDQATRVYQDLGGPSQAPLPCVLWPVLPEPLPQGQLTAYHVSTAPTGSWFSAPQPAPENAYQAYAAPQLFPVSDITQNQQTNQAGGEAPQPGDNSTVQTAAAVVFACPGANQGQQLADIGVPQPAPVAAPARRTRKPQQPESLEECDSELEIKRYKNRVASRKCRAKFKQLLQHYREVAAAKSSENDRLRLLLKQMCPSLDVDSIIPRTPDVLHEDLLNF
# EBNA-1 inhibitor: blocks EBNA-1 binding to DNA. EBNA-1 DNA binding, fluorescence polarization. actives 0.34% (n = 300,000). inhibition, % at 14.8 µM; in the data active = inhibition above about 28%
# FID counter: displaces DNA intercalator in HCV helicase counter-screen; DNA fluorescent intercalator displacement, fluorescence; inhibition, % at 7.9 µM; actives 0.17% (n = 290,000); in the data active = inhibition above about 37%;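 also: 0% = vehicle and 100% = reference compound; higher means more ethidium bromide displaced from hairpin DNA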
# HCV NS3 hel inh: blocks Hepatitis C virus NS3 helicase unwinding; NS3 helicase DNA unwinding, Cy5 molecular beacon fluorescence; inhibition, % at 10.9 µM; actives 0.56% (n = 290,000); AID 1800;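 active = inhibition above the mean of all tested compounds plus 3 SD, set per campaign, cut at about 35% in these data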;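 also: 0% = DMSO wells and 100% = thioflavine S control wells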
#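 Assay system: hepatitis C virus NS3 helicase domain fragment enzyme. Also added: annealed dual-labelled DNA beacon duplex, ATP-started. Timing: 1 h reaction at 25 °C, ATP-initiated. Technique: Cy5 fluorescence at 0 and 60 min, beacon hairpin quenching. Evaluation: % inhibition of unwinding. Replication: one well per compound.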
# FGF22 binding: binders of recombinant human FGF22 by thermal shift; SYPRO orange fluorescence; percent of sucrose octasulfate shift, DMSO zero; activity (Tm shift, normalised), % at 9.99 µM; actives 1.5% (n = 340,000);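 active = mean Tm shift, scaled 0 neutral to 100 positive control, at about 1.3% or above, every replicate too, limit read from the data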
# Target sequence (Q9HCT0 whole entry, looked up): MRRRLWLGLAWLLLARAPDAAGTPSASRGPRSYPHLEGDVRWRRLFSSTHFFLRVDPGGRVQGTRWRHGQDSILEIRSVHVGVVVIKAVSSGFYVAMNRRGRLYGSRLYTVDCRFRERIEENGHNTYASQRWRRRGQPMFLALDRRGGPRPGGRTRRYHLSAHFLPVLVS
# GRIN3A LBD mod: modulates the human NR3A ligand-binding domain | NR3A LBD differential scanning fluorimetry, Tm shift; 0% = protein alone, 100% = glycine-bound protein | Tm shift relative to glycine control, % at 25 µM | actives 2.5% (n = 340,000);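 active = melting temperature shift of at least 10% of the positive control shift, at one fixed dose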
# * hit, by the source's call; nt = no result given. Sampled rows, rich in hits. Any-hit rate of the full collection: about 3.6%.
SMILES,ZTA DNA inh,EBNA-1 inhibitor,FID counter,HCV NS3 hel inh,FGF22 binding,GRIN3A LBD mod
CC=Cc1ccc2n(c1=O)C[C@@H]1[C@@H](CO)[C@H](C(=O)N(C)C)[C@H]2N1CC1CCOCC1 (mixture of isomers),nt,nt,nt,nt,0,nt
O=C(C[C@@H]1CC[C@@H]2[C@H](COC[C@@H](O)CN2C(=O)Nc2ccc(C(F)(F)F)cc2)O1)NC1Cc2ccccc2C1,nt,nt,nt,nt,0,nt
OC(CN1CCN(c2ccccn2)CC1)Cn1c2ccc(Cl)cc2c2cc(Cl)ccc21 (stereo not given),1,0,19,-33,nt,19*
CCOC(=O)c1sc(NC(=O)c2cccc(S(=O)(=O)N3c4ccccc4CC3C)c2)cc1C (stereo not given),6,13,9,0,0,13*
O=C(N/N=C/c1c[nH]c2ccccc12)c1ccc(Cl)cc1,6,13,-1,9,0,37*
CCOC(=O)c1ccc2nc(NC(C)=O)sc2c1,-6,2,1,-4,43*,-2
C[C@@H]1CN([C@H](C)CO)S(=O)(=O)c2ccc(-c3cccnc3)cc2O[C@@H]1CN(C)C(=O)C1CCCCC1,nt,nt,nt,nt,0,nt
CN(C)S(=O)(=O)c1cc(NC(=O)COC(=O)CCSc2ccc(Cl)cc2)ccc1Cl,-24,-11,-5,7,nt,13*
COc1ccc(NC(=O)COC(=O)c2cc(S(=O)(=O)N3CCCC3)ccc2O)cc1,nt,nt,nt,nt,0,3
C[C@@H]1CN([C@@H](C)CO)C(=O)c2cc(NC(=O)Nc3ccc(C(F)(F)F)cc3)ccc2O[C@@H](C)CCCCO[C@H]1CN(C)S(=O)(=O)c1ccc(Cl)cc1,nt,nt,nt,nt,0,nt
CCC(C)(C)c1ccc(OCCCC[n+]2cccc(C)c2C)c(C(C)(C)CC)c1,19,-6,26,-51,0,-14
O=C(COC(=O)c1cc(Br)ccc1O)Nc1ccc2c(c1)OCO2,2,nt,nt,nt,0,-4
C[C@H]1CN([C@@H](C)CO)C(=O)c2cc(NC(=O)NC3CCCCC3)ccc2O[C@@H]1CN(C)C(=O)Nc1ccc(C(F)(F)F)cc1,nt,nt,nt,nt,0,nt
CN1CCN(c2cc(N3CCN(C(=O)c4ccco4)CC3)c3c4c(onc24)-c2ccccc2C3=O)CC1,16,1,-3,-19,nt,-2
CC(=O)c1cccc(NC(=O)C(OC(=O)c2ccccc2NS(=O)(=O)c2cccs2)c2ccccc2)c1 (stereo not given),9,11,-11,7,nt,30*
COc1ccc(C(=O)Nc2ccccc2C(=O)N/N=C/c2cccc3ccccc23)cc1,-1,3,0,0,nt,14*
O=[N+]([O-])c1ccc(NCCOc2ccccc2Cl)nc1,1,6,8,8,0,16*
Cc1cc(=O)c2ccccc2n1CC(=O)NCc1ccccc1,-16,-1,-4,0,nt,0
O=C(C[C@@H]1C=C[C@@H](NC(=O)CC2CC2)[C@H](CO)O1)NCC(F)(F)F,nt,nt,nt,nt,0,nt
COc1ccc(Br)cc1CNC(C)c1ccccc1 (stereo not given),-9,0,17,-12,nt,21*
COCc1[nH]nc2c1C(c1ccc(F)cc1)N(c1ccc(OC)cc1)C2=O (stereo not given),nt,nt,nt,nt,43*,nt
C[C@H]1CN([C@@H](C)CO)C(=O)Cc2cc(NC(=O)CCCCCC(=O)Nc3ccccc3N)ccc2O[C@@H]1CN(C)Cc1ccc(Cl)c(Cl)c1,nt,nt,nt,nt,0,nt
O=C(Nc1ccc(-c2nc3ccccc3o2)cc1)c1ccc(N2CCOCC2)c([N+](=O)[O-])c1,-3,-1,-3,-3,0,14*
CN(CC(=O)Nc1ccccc1Br)C(=O)c1cccnc1Nc1cccc(C(F)(F)F)c1,0,-9,-15,-33,0,15*
c1ccc(N2CCN(c3nc(-c4ccccn4)nc4ccccc34)CC2)cc1,-3,0,-19,-53,nt,-1
SMILES,ZTA DNA inh,EBNA-1 inhibitor,FID counter,HCV NS3 hel inh,FGF22 binding,GRIN3A LBD mod
Cc1noc(C)c1NC(=O)N[C@H]1CC[C@@H](CC(=O)N2CCCCC2)O[C@H]1CO,nt,nt,nt,nt,0,nt
CCOC(=O)C(=CNc1nc2ccc(C(=O)OCC)cc2s1)C(=O)OCC,-13,-5,-1,4,0,-1
COc1ccc(C(=O)CC(=O)c2ccc(C(C)(C)C)cc2)cc1,nt,nt,nt,nt,0,-14
CCSc1ccc(C(=O)NCC(=O)O)cc1,6,18,-3,1,0,0
O=[N+]([O-])c1cccc(/C=N/Nc2nc(NCc3ccccc3)nc(N3CCOCC3)n2)c1O,-11,-10,-8,-9,44*,2
Cc1cc2cc(CN(CC3CCCO3)C(=S)NCc3ccco3)c(=O)[nH]c2cc1C (stereo not given),-1,-7,-30,-17,0,13*
CCN(CC)c1ccc(C(=C2C=CC(=[N+](CC)CC)C=C2)c2ccc(N(CC)CC)cc2)cc1,nt,nt,nt,nt,nt,351*
O=C(O)c1ccc(CN(c2ccccn2)S(=O)(=O)c2ccccc2)cc1,-6,-2,0,0,nt,1
